Results as given in ChEMBL document CHEMBL5120856, “New salicylic acid derivatives, double inhibitors of glycolate oxidase and lactate dehydrogenase, as effective agents decreasing oxalate production” (Eur J Med Chem, 2022).
Activity calls are given as the source filed them. No cut-off for these calls is given here.

Legend:
[1] = target: T1, 2-Hydroxyacid oxidase 1 (Homo sapiens, UniProt Q9UJM8); assay: Inhibition of N-terminal His-tagged human recombinant glycolate oxidase expressed in Escherichia coli BL21 (DE3) cells using glycolate as substrate preincubated for 10 mins followed by substrate addition and measured after 10 mins by Amplex red and horseradish peroxidase based fluorescence assay
T1 sequence (Q9UJM8 whole entry): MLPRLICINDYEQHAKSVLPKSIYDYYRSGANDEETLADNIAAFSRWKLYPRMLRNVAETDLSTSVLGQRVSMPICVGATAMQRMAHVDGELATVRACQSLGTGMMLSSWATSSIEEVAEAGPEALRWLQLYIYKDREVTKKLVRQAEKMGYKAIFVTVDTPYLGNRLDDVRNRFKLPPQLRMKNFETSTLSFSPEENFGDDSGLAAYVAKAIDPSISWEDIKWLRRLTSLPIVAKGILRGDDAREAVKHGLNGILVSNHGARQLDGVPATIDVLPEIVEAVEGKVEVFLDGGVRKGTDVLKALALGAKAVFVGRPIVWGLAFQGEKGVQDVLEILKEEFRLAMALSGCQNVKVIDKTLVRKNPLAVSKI

[2] = target: T2, L-lactate dehydrogenase A chain (Homo sapiens, UniProt P00338); assay: Inhibition of human recombinant LDHA using pyruvate as substrate preincubated for 10 mins followed by substrate addition and measured every 60 sec for 10 mins in the presence of NADH by fluorescence assay
[3] = target: T1, 2-Hydroxyacid oxidase 1; assay: Non-competitive mixed inhibition of N-terminal His-tagged human recombinant glycolate oxidase expressed in Escherichia coli BL21 (DE3) cells assessed as inhibition constant using varying concentration of glycolate as substrate measured every 60 sec for 15 mins by Amplex red and horseradish peroxidase based fluorescence assay
[4] = target: T3, 2-Hydroxyacid oxidase 1 (Homo sapiens) (UniProt Q9UJM8); assay: Reversible inhibition of N-terminal His-tagged human recombinant glycolate oxidase expressed in Escherichia coli BL21 (DE3) cells assessed as enzyme recovery using glycolate as substrate at 10 times of IC50 concentration preincubated for 30 mins followed by substrate addition and measured every 60 sec for 15 mins by jump-dilution based Amplex red and horseradish peroxidase fluorescence assay; settings: time 45.0 min
T3 sequence (whole entry): T1 sequence (Q9UJM8 whole entry)

[5] = target: T2, L-lactate dehydrogenase A chain; assay: Non-competitive inhibition of human recombinant LDHA assessed as inhibition constant using varying concentration of pyruvate as substrate preincubated for 10 mins followed by substrate addition and measured every 60 sec for 10 mins in the presence of NADH by fluorescence assay
[6] = target: L-lactate dehydrogenase B chain (Homo sapiens, UniProt P07195); assay: Non-competitive inhibition of human recombinant LDHB assessed as inhibition constant using varying concentration of pyruvate as substrate preincubated for 10 mins followed by substrate addition and measured every 60 sec for 10 mins in the presence of NADH by fluorescence assay
[7] = target: T3, 2-Hydroxyacid oxidase 1 (Homo sapiens); assay: Non-competitive mixed inhibition of N-terminal His-tagged human recombinant glycolate oxidase expressed in Escherichia coli BL21 (DE3) cells assessed as decrease in Vmax with increase in apparent Km using glycolate as substrate upto 60 microM
[8] = target: T2, L-lactate dehydrogenase A chain; assay: Non-competitive inhibition of human recombinant LDHA assessed as decrease in Vmax with no effect on Km using pyruvate as substrate upto 20 uM
[9] = test system: Hepatocyte; assay: Inhibition of GO/LDHA in hyperoxaluric-primary hepatocyte isolated from Agxt1 knockdown PH1 C57BL/6 mouse assessed as relative oxalate output at 10 uM measured at 24 hrs in the presence of glycolate relative to control; type: cell-based
Method in brief: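 Agxt1-/- mouse primary hepatocytes cultured with 5 mM glycolate, inhibitor at 10 μM; extracellular oxalate measured by colorimetric kit 24 and 48 h after inhibitor addition; relative oxalate = oxalate with inhibitor over oxalate without inhibitor; negative values mean below detection limit; mean of three/four replicates ± SD.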

[10] = test system: Hepatocyte; assay: Inhibition of GO/LDHA in hyperoxaluric-primary hepatocyte isolated from Grhpr-knockdown PH2 C57BL/6 mouse assessed as relative oxalate output at 10 uM measured at 24 hrs in the presence of glycolate relative to control; type: cell-based
Method in brief: (§1)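 Grhpr-/- mouse primary hepatocytes cultured with 10 mM glycolate, inhibitor at 10 μM; extracellular oxalate determined colorimetrically at 24 and 48 h post-treatment, expressed relative to untreated medium (RO); negative RO means below detection limit; three/four replicates, mean ± SD.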

[11] = test system: Hepatocyte; assay: Inhibition of GO/LDHA in hyperoxaluric-primary hepatocyte isolated from Grhpr-knockdown PH2 C57BL/6 mouse assessed as relative oxalate output at 10 uM measured at 48 hrs in the presence of glycolate relative to control; type: cell-based; method in brief: as §1
[12] = test system: Hepatocyte; assay: Inhibition of GO/LDHA in hyperoxaluric-primary hepatocyte isolated from Hoga1-knockdown PH3 C57BL/6 mouse assessed as relative oxalate output at 10 uM measured at 24 hrs in the presence of hydroxyproline relative to control; type: cell-based
Method in brief: (§2)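 Hoga1-/- mouse primary hepatocytes challenged with 10 mM hydroxyproline, inhibitor 10 μM; extracellular oxalate measured by colorimetric kit 24 and 48 h after dosing, given as ratio to oxalate without inhibitor; negative values are below detection limit; mean of three/four replicates ± SD.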

[13] = test system: Hepatocyte; assay: Inhibition of GO/LDHA in hyperoxaluric-primary hepatocyte isolated from Hoga1-knockdown PH3 C57BL/6 mouse assessed as relative oxalate output at 10 uM measured at 48 hrs in the presence of hydroxyproline relative to control; type: cell-based; method in brief: as §2
[14] = test system: Hepatocyte; assay: Cytotoxicity against hyperoxaluric-primary hepatocyte isolated from Hoga1-knockdown PH3 C57BL/6 mouse assessed as cell death at 10 uM by MTS assay; type: toxicity, cell-based; settings: hepatocytes, Hoga1-knockdown PH3, 10 µM
Method in brief: (§3)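 Primary hepatocytes from Agxt1-/- (PH1, 5 mM glycolate), Grhpr-/- (PH2, 10 mM glycolate) or Hoga1-/- (PH3, 10 mM hydroxyproline) mice, incubated with inhibitor at 10 μM; viability followed through the oxalate assay by MTS tetrazolium method.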

[15] = test system: Hepatocyte; assay: Cytotoxicity against hyperoxaluric-primary hepatocyte isolated from Grhpr-knockdown PH2 C57BL/6 mouse assessed as cell death at 10 uM by MTS assay; type: toxicity, cell-based; settings: hepatocytes, Grhpr-knockdown PH2 (primary hyperoxaluria type 2); method in brief: as §3
[16] = target: T4, Prostaglandin G/H synthase 1 (Ovis aries, UniProt P05979); assay: Inhibition of ovine COX-1 using arachidonic acid as substrate measured every 60 sec for 10 mins by fluorescence based assay
T4 sequence (P05979 whole entry): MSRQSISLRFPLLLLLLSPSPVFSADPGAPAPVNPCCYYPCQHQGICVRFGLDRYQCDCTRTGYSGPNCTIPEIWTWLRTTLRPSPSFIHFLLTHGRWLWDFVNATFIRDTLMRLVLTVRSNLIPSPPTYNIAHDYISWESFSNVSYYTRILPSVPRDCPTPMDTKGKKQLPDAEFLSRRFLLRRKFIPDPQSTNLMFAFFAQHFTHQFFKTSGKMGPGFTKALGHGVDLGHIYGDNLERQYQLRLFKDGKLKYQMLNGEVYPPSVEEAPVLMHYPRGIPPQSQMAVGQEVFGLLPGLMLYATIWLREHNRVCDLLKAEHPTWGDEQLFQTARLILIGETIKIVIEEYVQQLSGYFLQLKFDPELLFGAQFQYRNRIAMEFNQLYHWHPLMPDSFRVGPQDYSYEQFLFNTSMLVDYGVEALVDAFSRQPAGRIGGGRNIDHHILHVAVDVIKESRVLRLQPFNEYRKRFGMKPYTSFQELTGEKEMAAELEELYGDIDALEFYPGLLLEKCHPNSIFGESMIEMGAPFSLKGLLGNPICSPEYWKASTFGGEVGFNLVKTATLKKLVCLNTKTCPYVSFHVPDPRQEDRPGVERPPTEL

[17] = test system: HEK293; assay: Cytotoxicity against HEK293 cells assessed as reduction in cell viability upto 50 uM measured after 48 hrs by MTT assay; type: toxicity, cell-based; settings: human, hek293, 48 h

Sequence of L-lactate dehydrogenase B chain (P07195 whole entry): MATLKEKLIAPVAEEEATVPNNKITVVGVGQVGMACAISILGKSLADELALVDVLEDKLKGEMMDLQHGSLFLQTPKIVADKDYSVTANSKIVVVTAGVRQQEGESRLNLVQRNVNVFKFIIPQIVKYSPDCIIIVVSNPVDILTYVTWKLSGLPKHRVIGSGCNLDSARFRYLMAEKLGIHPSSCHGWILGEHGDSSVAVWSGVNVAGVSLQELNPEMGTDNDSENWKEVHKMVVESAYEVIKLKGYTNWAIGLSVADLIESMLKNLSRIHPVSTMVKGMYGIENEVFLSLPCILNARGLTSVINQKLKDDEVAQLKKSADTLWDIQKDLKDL

IC50 [1]: 1500 nM
IC50 [2]: 400 nM
Ki [3]: 2300 nM
inhibition [4]: Active
Ki [5]: 90 nM
Ki [6]: 700 nM
inhibition [7]: Active
inhibition [8]: Active
IC50 [16]: 24000 nM
Compound: N.N.O=C(O)c1cc(-c2ccc(CN(Cc3ccccc3)Cc3ccc(-c4ccc(O)c(C(=O)O)c4)o3)o2)ccc1O
fold change (FC) [9]: 0.66
fold change (FC) [10]: 0.59
fold change (FC) [11]: 0.76
fold change (FC) [12]: 0.41
fold change (FC) [13]: 0.47
Activity [14]: Non-Toxic
Activity [15]: Non-Toxic
Activity [17]: Non-Toxic
